From ChEMBL document CHEMBL1146591, “New polyhydroxy sterols: proteasome inhibitors from a marine sponge Acanthodendrilla sp” (J Nat Prod, 2003)
Values after ≈ are worked out from the molar mass of the structure shown. Active and inactive are the calls of the source. The rule behind the calls is not given here.

Legend:
HeLa = assay: Cytotoxicity against human HeLa cells after 3 days by MTT assay; assay type: functional, cell-based; conditions: 72 h
Procedure, shortened: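 HeLa cells grown in DMEM with 10% fetal calf serum, penicillin and streptomycin, 37 °C, 5% CO2. Seeded at 3 × 10^3 cells/well, precultured 1 day, then given compounds at various concentrations for 3 days at 37 °C. MTT (0.2 mg/mL in medium) added for 4 h, then DMSO, and OD read at 570 nm.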

Rattus norvegicus = species on record: Rattus norvegicus; assay: Inhibition of chymotrypsin like activity of partially purified rat liver proteasome at 100 ug/mL; assay type: subcellular
Procedure, shortened: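 Enzyme: proteasome-enriched pellet from rat liver (300 000g, 2 h). Preincubated with test material 10 min at 30 °C in 50 mM Tris-HCl pH 7.8, 1 mM DTT, 5 mM EDTA, 0.02% SDS. Then 0.05 mM Suc-LLVY-MCA added for 1 h at 30 °C. Stopped with 10% SDS and AMC fluorescence read (ex 380/em 460 nm).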

[1] = Inhibition of chymotrypsin like activity of partially purified rat liver proteasome; assay type: subcellular
Procedure, shortened: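 Enzyme: proteasome-enriched pellet from rat liver homogenate (300 000g, 2 h). Preincubated with inhibitor 10 min at 30 °C in 50 mM Tris-HCl pH 7.8, 1 mM DTT, 5 mM EDTA, 0.02% SDS. Then 0.05 mM Suc-LLVY-MCA added, 1 h at 30 °C, stopped with 10% SDS, AMC fluorescence read (ex 380/em 460 nm). IC50 from duplicate measurements.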

Compound	IC50 (HeLa) [µg/mL]	Activity (Rattus norvegicus)	IC50 [1] [µg/mL]
C/C=C(\C[C@@H](O)[C@@H](C)[C@H]1CC[C@H]2C3=C[C@H](OC(C)=O)[C@H]4[C@@H](OC(C)=O)[C@@H](OC(C)=O)CC[C@]4(C)[C@H]3[C@H](O)C[C@]12C)C(C)C [AGOSTEROL A3]	10 (≈ 16.6 µM)	inactive	
CC(=O)O[C@@H]1[C@@H]2[C@@H](OC(C)=O)C=C3[C@H]([C@H](O)C[C@]4(C)[C@@H]([C@H](C)[C@H](O)CCC(C)C)CC[C@@H]34)[C@@]2(C)CC[C@@H]1OC(C)=O [AGOSTEROL A]	25 (≈ 43.3 µM)		50 (≈ 86.7 µM)
CC(=O)O[C@@H]1[C@@H]2[C@@H](OC(C)=O)C=C3[C@H](CC[C@]4(C)[C@@H]([C@@](C)(O)[C@H](O)CCC(C)C)CC[C@@H]34)[C@@]2(C)CC[C@@H]1O [AGOSTEROL C2]	> 25		23 (≈ 43 µM)
C=C(CC(O)C(C)(O)[C@H]1CC[C@H]2C3=C[C@H](OC(C)=O)[C@H]4[C@@H](OC(C)=O)[C@@H](O)CC[C@]4(C)[C@H]3CC[C@]12C)C(C)C (stereo not given in full) [AGOSTEROL C7]	> 25		20 (≈ 36.6 µM)
CC(=O)O[C@@H]1[C@@H]2[C@@H](OC(C)=O)C=C3[C@H](CC[C@]4(C)[C@@H]([C@H](C)[C@H](O)CCC(C)C)CC[C@@H]34)[C@@]2(C)CC[C@@H]1O [AGOSTEROL C]	22 (≈ 42.4 µM)		10 (≈ 19.3 µM)
CC(=O)O[C@@H]1[C@@H]2[C@@H](OC(C)=O)C=C3[C@H](CC[C@]4(C)[C@@H]([C@@](C)(O)[C@H](O)CCC(C)C)CC[C@@H]34)[C@@]2(C)CC[C@@H]1OC(C)=O [AGOSTEROL D2]	23 (≈ 39.9 µM)		90 (≈ 156 µM)
C/C=C(\C[C@@H](O)[C@@H](C)[C@H]1CC[C@H]2C3=C[C@H](OC(C)=O)[C@H]4[C@@H](OC(C)=O)[C@@H](OC(C)=O)CC[C@]4(C)[C@@]3(O)CC[C@]12C)C(C)C [AGOSTEROL E3]	14 (≈ 23.2 µM)	inactive	
CC(=O)O[C@@H]1[C@@H]2[C@@H](OC(C)=O)C=C3[C@@H]4CC[C@H]([C@H](C)[C@H](O)CCC(C)C)[C@@]4(C)CC[C@]3(O)[C@@]2(C)CC[C@@H]1OC(C)=O [AGOSTEROL E]	25 (≈ 43.3 µM)	inactive	
CC(=O)O[C@@H]1[C@@H]2[C@@H](OC(C)=O)C=C3[C@H]([C@H](O)C[C@]4(C)[C@@H]([C@H](C)[C@H](O)CCC(C)C)CC[C@@H]34)[C@@]2(C)CC[C@@H]1O [AGOSTEROL F]	16 (≈ 29.9 µM)		35 (≈ 65.5 µM)
CC(=O)O[C@@H]1[C@@H]2[C@@H](OC(C)=O)C=C3[C@H]([C@H](OC(C)=O)C[C@]4(C)[C@@H]([C@H](C)[C@H](O)CCC(C)C)CC[C@@H]34)[C@@]2(C)CC[C@@H]1O [AGOSTEROL G]	8.8 (≈ 15.3 µM)		100 (≈ 173 µM)
